The term IC50 denotes the concentration needed to halve the response being measured.

The values that follow come from ChEMBL document CHEMBL4840314, “Optimization of peptide-based inhibitors targeting the HtrA serine protease in Chlamydia: Design, synthesis and biological evaluation of pyridone-based and N-Capping group-modified analogues” (Eur J Med Chem, 2021).

Series [1] deals with HEp-2. The series is described as follows: Cytotoxicity against human HEp-2 cells assessed as reduction in MTS absorbance at 100 uM by MTS assay. In kind it is cell-based. Details: scale not given: the % may be the effect or the level left. To be noted: hep-2, 100 µM. The procedure, abridged:
(§1)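 HEp-2 cells were seeded at 5000/well and treated 24 h later with compound (two doses) alongside 1% DMSO and media controls, in triplicate. After 24 h treatment, medium was replaced with fresh supplemented DMEM. MTS/PMS was added for 4 h and absorbance read at 490 nm. Results are expressed as % MTS reduction relative to 1% DMSO-treated cells.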
On the technique in general: Tetrazolium dyes change colour on reduction, which living cells bring about.

For series [2], the system named is HEp-2. The series is described as follows: Cytotoxicity against human HEp-2 cells assessed as reduction in MTS absorbance at 25 uM by MTS assay. In kind it is cell-based. The conditions noted are these: hep-2, 25 µM. In a few lines:
as §1

The test system of series [3] is HEp-2. Put plainly: Cytotoxicity against human HEp-2 cells assessed as decrease in cell integrity at 25 uM by LDH assay. In kind it is cell-based. To be noted: hep-2, 25 µM. Also noted: scale not given: the % may be the effect or the level left. In a few lines: (§2)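 HEp-2 cells were seeded at 5000/well and treated 24 h later at two doses, with 1% DMSO and media-only controls, in triplicate, for 8 h. Maximum-release wells were lysed with 0.8% Triton X-100 45 min before supernatant collection. Supernatant was incubated with CytoTox reagent for 30 min, then stop solution, and read at A490. Extracellular LDH is given as % of maximum release.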

Series [4] concerns the target T1, Probable periplasmic serine endoprotease DegP-like (Chlamydia trachomatis, UniProt P18584).
T1 sequence (P18584 whole entry): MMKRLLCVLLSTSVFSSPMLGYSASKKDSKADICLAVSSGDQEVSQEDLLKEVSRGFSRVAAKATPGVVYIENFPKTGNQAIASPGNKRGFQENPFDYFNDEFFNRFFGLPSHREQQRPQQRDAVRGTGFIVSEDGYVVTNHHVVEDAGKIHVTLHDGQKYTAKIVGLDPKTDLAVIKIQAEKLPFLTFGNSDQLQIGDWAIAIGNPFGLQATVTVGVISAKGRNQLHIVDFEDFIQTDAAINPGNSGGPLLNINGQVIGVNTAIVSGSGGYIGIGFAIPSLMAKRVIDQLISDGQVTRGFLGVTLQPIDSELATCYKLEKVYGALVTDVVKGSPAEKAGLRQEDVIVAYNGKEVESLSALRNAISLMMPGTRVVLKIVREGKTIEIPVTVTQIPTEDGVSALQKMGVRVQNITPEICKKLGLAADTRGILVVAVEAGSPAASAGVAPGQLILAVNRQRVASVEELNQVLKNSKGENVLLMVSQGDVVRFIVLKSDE
The series is described as follows: Inhibition of recombinant ctHtrA serine protease using MeOCoum-ENLHLPLPI1F-D as substrate pretreated for 10 min followed by substrate addition and measured after 30 minutes. The procedure, abridged: (§3)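 Recombinant CtHtrA was tested against a six-dose inhibitor series in 50 mM Tris, 20 mM MgCl₂, pH 7.0. Plates were shaken before each of multiple reads per well. Each dose was run in triplicate, with a JO146 dose series (n=3) and DMSO controls (n=6). Relative inhibition is IC50(JO146)/IC50(compound), because IC50 varied between batches.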

For the next series, the target named is T2, Neutrophil elastase (Homo sapiens, UniProt P08246).
T2 sequence (P08246 whole entry): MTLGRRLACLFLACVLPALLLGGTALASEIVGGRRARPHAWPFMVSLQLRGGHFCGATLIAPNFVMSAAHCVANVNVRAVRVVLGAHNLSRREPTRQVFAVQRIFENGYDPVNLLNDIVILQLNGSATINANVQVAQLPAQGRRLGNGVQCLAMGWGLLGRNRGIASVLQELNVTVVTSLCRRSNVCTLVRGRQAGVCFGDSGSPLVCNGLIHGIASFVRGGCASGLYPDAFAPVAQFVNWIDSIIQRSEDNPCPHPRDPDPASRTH
The series is described as follows: Inhibition of human neutrophil elastase using methoxysuccinyl-Ala-Ala-Pro-Val-pNA as substrate incubated for 15 min.

For series [5], the target named is T3, Probable periplasmic serine endoprotease DegP-like (Chlamydia trachomatis) (UniProt P18584).
T3 sequence (whole entry): T1 sequence (P18584 whole entry)
Put plainly: Ratio of JO146 IC50 to test compound IC50 for inhibition of recombinant ctHtrA serine protease using Me0Coum-ENLHLPLPI1F-D as substrate pretreated for 10 minutes followed by substrate addition and measured after 30 minutes. The procedure, abridged: as §3

Another series concerns Pseudomonas aeruginosa. Put plainly: Antibacterial activity against Pseudomonas aeruginosa assessed as growth inhibition at 50 uM. The format is functional, organism-based. In a few lines: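 P. aeruginosa PAO1 was grown overnight in fluorescent broth (pH 7.0) at 37 °C with shaking, diluted 1/1000 with added MgSO₄, and given compound at 50 or 100 µM final. DMSO controls were 0.5% or 1%. OD600 and fluorescence (ex 405/em 460 nm) were read every 15 min for 24 or 48 h. Pyoverdine was quantified as area under the curve.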

The subject of the next series is Staphylococcus aureus. Put plainly: Antibacterial activity against Staphylococcus aureus assessed as growth inhibition at 50 uM. The format is functional, organism-based. The procedure, abridged: (§4)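 Broth microdilution MIC in cation-adjusted Mueller Hinton broth. Compound was 2-fold serially diluted from 32 µg/mL (approx. 50 µM) to 0.015 µg/mL. The inoculum was about 5×10⁵ CFU/mL from overnight cultures. Plates were incubated at 37 °C with shaking for 24 h. MIC was the lowest concentration without growth; technical triplicate.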

The subject of another series is Escherichia coli. The series is described as follows: Antibacterial activity against Escherichia coli assessed as growth inhibition at 50 uM. In kind it is functional, organism-based. In a few lines:
as §4

For series [6], the system named is Chlamydia trachomatis. Put plainly: Antibacterial activity against Chlamydia trachomatis D (D/UW-3/Cx; CtD) infected in HEp-2 cells assessed as log reduction in infectivity unit at 25 uM measured after 44 hrs. In kind it is functional. In a few lines:
(§5)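 C. trachomatis D was grown in HEp-2 cells and C. pecorum G in McCoy B cells, in high-glucose DMEM with 10% heat-inactivated FCS, 4 mM alanyl-glutamine, streptomycin and gentamicin. Cells were seeded at 20,000/well 24 h before infection, at MOI 12 (CtD) or MOI 4 (CpG). Infection was synchronised by centrifugation at 500×g, 28 °C, 30 min. Dose series added 16 h PI, with 1% DMSO and media controls. Read-out was IFU/mL; n=3.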

The subject of series [7] is Chlamydia pecorum. Put plainly: Antibacterial activity against Chlamydia pecorum G (MC/MarsBar;CpG) infected in McCoy B cells assessed as log reduction in infectivity unit at 25 uM measured after 44 hrs. In kind it is functional, organism-based. To be noted: VR629 G (MC/MarsBar;CpG). The procedure, abridged: as §5
The subject of series [8] is HEp-2. Put plainly: Cytotoxicity against human HEp-2 cells assessed as decrease in cell integrity at 100 uM by LDH assay. The format is cell-based. Details: scale not given: the % may be the effect or the level left. The conditions noted are these: hep-2, 100 µM. In a few lines:
as §2

The subject of series [9] is Chlamydia trachomatis. The series is described as follows: Antibacterial activity against Chlamydia trachomatis D (D/UW-3/Cx; CtD) infected in HEp-2 cells assessed as reduction in bacterial titer at 50 to 100 uM measured after 44 hrs. The format is functional, organism-based. To be noted: dose 50-100 µM. In a few lines:
as §5

Series [10] deals with Chlamydia pecorum. Put plainly: Antibacterial activity against Chlamydia pecorum G (MC/MarsBar;CpG) infected in McCoy B cells assessed as reduction in bacterial titer at 50 to 100 uM measured after 44 hrs. The format is functional, organism-based. To be noted: VR629 G (MC/MarsBar;CpG), dose 50-100 µM. In a few lines: as §5

Molecules are shown by their SMILES. Calls of active or inactive are those of the source. No cut-off for these calls is given here.

Consider `CCC(C)C(NC(=O)[C@@H]1CCCN1C(=O)[C@@H](NC(=O)NC(C)(C)C)C(C)(C)C)P(=O)(Oc1ccccc1)Oc1ccccc1` (some centres not stated), for which the Activity result is “Toxic” with HEp-2 [1], “Non-Toxic” with HEp-2 [2] and “<= 3.4%” in the series on HEp-2 [3].
With `CCC(C)C(NC(=O)[C@@H]1CCCN1C(=O)[C@@H](NC(=O)OC(C)(C)C)C(C)(C)C)P(=O)(Oc1ccccc1)Oc1ccccc1` (some centres not stated), the IC50 is 10.3 µM in [4] and 13.5 µM at Neutrophil elastase. Also, in series [5], the Ratio IC50 was determined as 1.22. Also, the result in the series on Pseudomonas aeruginosa, in the series with Staphylococcus aureus and in the series with Escherichia coli was inactive. In addition, the Activity result in the series on HEp-2 [3] is given as “<= 3.4%”.
Take `CC(C)C(NC(=O)[C@@H]1CCCN1C(=O)[C@@H](NC(=O)OC(C)(C)C)C(C)(C)C)P(=O)(Oc1ccccc1)Oc1ccccc1` (some centres not stated): the IC50 in series [4] came out at 9.3 µM; against Neutrophil elastase it was 3.02 µM. For the same molecule, the Ratio IC50 in series [5] was determined as 1.34. Moreover, the outcome in the series with Pseudomonas aeruginosa, with Staphylococcus aureus and in the series on Escherichia coli was inactive. In addition, the Activity result in the series on HEp-2 [3] is “<= 3.4%”.
Consider `CCC(C)C(NC(=O)Cn1cccc(NC(=O)Oc2ccccc2)c1=O)P(=O)(Oc1ccccc1)Oc1ccccc1` (configuration not stated), for which the outcome in the series with Chlamydia trachomatis [6] and with Chlamydia pecorum [7] was Active. For the same molecule, in the series on HEp-2 [1], the Activity entry is reported as “<= 25%”.
As for `CC(C)C(NC(=O)[C@@H]1CCCN1C(=O)[C@@H](NC(=O)OC(C)(C)C)C(C)C)P(=O)(Oc1ccccc1)Oc1ccccc1` (some centres not stated), the figures for the IC50 (in [4]; on Neutrophil elastase) were 12.5 µM and 1.15 µM, respectively. The Ratio IC50 in series [5] was 1. Further, the result in the series with Chlamydia trachomatis [6] and in the series on Chlamydia pecorum [7] was Active. Further, the results for the Activity result in the series with HEp-2 [1] and in the series with HEp-2 [3] were “<= 25%” and “<= 3.4%”, respectively. In addition, the outcome with Pseudomonas aeruginosa, with Staphylococcus aureus and with Escherichia coli was inactive.
As to `CCC(C)C(NC(=O)C(C)n1cccc(NC(=O)OC(C)(C)C)c1=O)P(=O)(Oc1ccccc1)Oc1ccccc1` (configuration not stated), the IC50 in series [4] was 128 µM. For the same molecule, the result with Chlamydia trachomatis [6] and in the series on Chlamydia pecorum [7] was Active. Moreover, the Activity entry with HEp-2 [1] was “<= 25%”; in the series on HEp-2 [8] it was less than 10%.
Take `CCC(C)C(NC(=O)[C@@H]1CCCN1C(=O)[C@@H](NC(=O)OCc1ccccc1)C(C)(C)C)P(=O)(Oc1ccccc1)Oc1ccccc1` (some centres not stated): the IC50 in series [4] came out at 24.9 µM. Further, the results for the Activity result in the series on HEp-2 [1], in the series on HEp-2 [2] and with HEp-2 [3] were “Toxic”, “Non-Toxic” and “<= 3.4%”, respectively. Further, the outcome with Chlamydia trachomatis [9] and with Chlamydia pecorum [10] was Active.
Take `CC(C)C(NC(=O)Cn1cccc(NC(=O)Oc2ccccc2)c1=O)P(=O)(Oc1ccccc1)Oc1ccccc1` (configuration not stated): the outcome in the series with Chlamydia trachomatis [6], in the series with Chlamydia pecorum [7], with Chlamydia trachomatis [9] and in the series with Chlamydia pecorum [10] was Active. In addition, the Activity result in the series with HEp-2 [1] is recorded as “<= 25%”.
For the molecule `CC(C)C(NC(=O)[C@@H]1CCCN1C(=O)[C@@H](NC(=O)NC(C)(C)C)C(C)(C)C)P(=O)(Oc1ccccc1)Oc1ccccc1` (some centres not stated), the figures for the Activity entry in the series with HEp-2 [1], with HEp-2 [2] and in the series on HEp-2 [3] were “Toxic”, “Non-Toxic” and “<= 3.4%”, respectively.
For the molecule `CC(C)C(NC(=O)C(C)n1cccc(NC(=O)Oc2ccccc2)c1=O)P(=O)(Oc1ccccc1)Oc1ccccc1` (configuration not stated), the IC50 in series [4] amounted to 41.8 µM. Besides, the outcome with Chlamydia trachomatis [6], in the series on Chlamydia pecorum [7], with Chlamydia trachomatis [9] and in the series with Chlamydia pecorum [10] was Active. Further, the Activity result in the series on HEp-2 [1] was “<= 25%”.
For the molecule `CC(C)C(NC(=O)C(C)n1cccc(NC(=O)OC(C)(C)C)c1=O)P(=O)(Oc1ccccc1)Oc1ccccc1` (configuration not stated), the result with Chlamydia trachomatis [6], with Chlamydia pecorum [7], with Chlamydia trachomatis [9] and in the series with Chlamydia pecorum [10] was Active. Besides, in the series with HEp-2 [1], the Activity entry was “<= 25%”.
Take `CC(C)C(NC(=O)[C@@H]1CCCN1C(=O)[C@@H](NC(=O)OCc1ccccc1)C(C)(C)C)P(=O)(Oc1ccccc1)Oc1ccccc1` (some centres not stated): the Activity result with HEp-2 [1] was “Toxic”; in the series with HEp-2 [2] it was “Non-Toxic”; in the series on HEp-2 [3] it was “<= 3.4%”.
Consider `CCC(C)C(NC(=O)[C@@H]1CCCN1C(=O)[C@@H](NC(=O)C(C)(C)C)C(C)(C)C)P(=O)(Oc1ccccc1)Oc1ccccc1` (some centres not stated), for which the outcome with Chlamydia trachomatis [6] and in the series with Chlamydia pecorum [7] was Active. Besides, the figures for the Activity result in the series on HEp-2 [1], with HEp-2 [2] and with HEp-2 [3] were “Toxic”, “Non-Toxic” and “<= 3.4%”, respectively.
`CCC(C)C(NC(=O)C(C)n1cccc(NC(=O)Oc2ccccc2)c1=O)P(=O)(Oc1ccccc1)Oc1ccccc1` (configuration not stated): the IC50 in series [4] is 19.8 µM. Besides, the result in the series on Chlamydia trachomatis [6] and in the series on Chlamydia pecorum [7] was Active. In the series with HEp-2 [1], the Activity result is reported as “<= 25%”.
